Test results: ChEMBL document CHEMBL1153987 (J Med Chem, 2009)
The source made the active and inactive calls. The rule behind the calls is not given here.

Assays:
[1] = test system: Jurkat; experiment: Inhibition of heat-induced HSP70 expression in human Jurkat cells at 50 ug/mL treated for 1 hr before heat induction by Western blot; type: functional, cell-based
[2] = target: Heat shock protein beta-1 (Homo sapiens) (UniProt P04792); experiment: Enhancement of HSP27 Ser78 phosphorylation in human HeLa cells at 50 ug/mL treated for 1 hr; type: cell-based
Outline: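 HeLa cells in DMEM + 10% calf serum, exponentially growing, exposed 1 h to 50 μg/ml compound; total cell extracts probed by Western blot with rabbit antibody to human HSP27 phospho-Ser78, alkaline phosphatase-conjugated goat anti-rabbit secondary, colorimetric detection.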

[3] = test system: Jurkat; experiment: Inhibition of heat-induced increase in nuclear HSF1 protein level in human Jurkat cells at 50 ug/mL treated for 1 hr before heat induction by Western blot; type: functional, cell-based
Outline: (§1)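 Cells were pretreated with compound for 1 h, then heat-shocked at 43 °C for 30 min. Nuclear extracts, the same ones prepared for EMSA, were analysed by Western blot with rabbit anti-HSF1 and goat anti-rabbit HRP, with chemiluminescent detection. Nuclear HSF1 level was read from band intensity. The phosphorylation state was read as reduced gel mobility of the HSF1 band.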

[4] = test system: HeLa; experiment: Inhibition of heat-induced increase in nuclear HSF1 protein level in human HeLa cells at 50 ug/mL treated for 1 hr before heat induction by Western blot; type: functional, cell-based; outline: as §1
[5] = test system: Jurkat; experiment: Inhibition of heat-induced increase in nuclear HSF1 protein phosphorylation in human Jurkat cells assessed as decrease in protein mobility at 50 ug/mL treated for 1 hr before heat induction by EMSA; type: functional, cell-based; outline: as §1
[6] = test system: HeLa; experiment: Inhibition of heat-induced increase in nuclear HSF1 protein phosphorylation in human HeLa cells assessed as decrease in protein mobility at 50 ug/mL treated for 1 hr before heat induction by EMSA; type: functional, cell-based; outline: as §1
[7] = Inhibition of CK2 assessed as level of ATP utilized by luciferase-based bioluminescence assay
[8] = Inhibition of CAMK2 assessed as level of ATP utilized by luciferase-based bioluminescence assay

Chain of Heat shock protein beta-1 (Homo sapiens) (P04792 whole entry): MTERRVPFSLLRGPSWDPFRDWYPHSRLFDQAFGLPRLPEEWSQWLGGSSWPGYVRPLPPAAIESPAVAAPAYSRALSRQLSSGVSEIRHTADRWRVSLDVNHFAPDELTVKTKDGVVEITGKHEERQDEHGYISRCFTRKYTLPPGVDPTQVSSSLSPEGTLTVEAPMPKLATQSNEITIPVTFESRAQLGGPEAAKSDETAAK

| Compound | Activity [1] | Activity [2] | Activity [3] | Activity [4] | Activity [5] | Activity [6] | IC50 [7] | IC50 [8] |
| --- | --- | --- | --- | --- | --- | --- | --- | --- |
| O=c1c(O)c(-c2ccc(O)c(O)c2)oc2cc(O)cc(O)c12 [QUERCETIN] | Active | Active | inactive | inactive | Active | Active | 5.6 µM | 3.3 µM |
| O=C(O)COc1cc(O)c2c(=O)c(O)c(-c3ccc(O)c(O)c3)oc2c1 | inactive | inactive | – | – | – | – | 9.7 µM | 9.3 µM |
| COc1ccc(-c2oc3cc(O)cc(O)c3c(=O)c2O)cc1O [TAMARIXETIN] | – | inactive | – | – | – | – | > 100 µM | 16.4 µM |
| O=C(O)COc1c(-c2ccc(O)c(O)c2)oc2cc(O)cc(O)c2c1=O | inactive | inactive | – | – | – | – | 2.45 µM | > 100 µM |
| COc1cc(O)cc2oc(-c3ccc(O)c(O)c3)c(O)c(=O)c12 | inactive | inactive | – | – | – | – | > 100 µM | 4 µM |
| COc1cc(-c2oc3cc(O)cc(O)c3c(=O)c2O)ccc1O [ISORHAMNETIN] | Active | inactive | – | – | – | – | 0.5 µM | 0.91 µM |
| COc1cc(O)c2c(=O)c(O)c(-c3ccc(O)c(O)c3)oc2c1 [RHAMNETIN] | Active | Active | – | – | – | – | 9.7 µM | 8.9 µM |
| COc1c(-c2ccc(O)c(O)c2)oc2cc(O)cc(O)c2c1=O [3-O-METHYLQUERCETIN] | inactive | inactive | – | – | – | – | 0.83 µM | > 100 µM |
| COC(=O)COc1cc(O)c2c(=O)c(O)c(-c3ccc(O)c(O)c3)oc2c1 | Active | Active | – | – | – | – | 0.85 µM | 9.1 µM |
| COC(=O)COc1cc(-c2oc3cc(O)cc(O)c3c(=O)c2O)ccc1O | Active | inactive | – | – | – | – | 53 µM | 6.3 µM |
| COC(=O)COc1cc(O)cc2oc(-c3ccc(O)c(O)c3)c(O)c(=O)c12 | inactive | inactive | – | – | – | – | > 100 µM | 69 µM |
